Measurements taken from ChEMBL document CHEMBL1629686, “Substrate selectivity and a novel role in inhibitor discrimination by residue 237 in the KPC-2 beta-lactamase” (Antimicrob Agents Chemother, 2010).

Experiments:
[1] = system: Klebsiella pneumoniae; assay: Ratio of Kcat/Km for Klebsiella pneumoniae 1534 beta-lactamase KPC-2 T237A mutant by spectrophotometric analysis
Method in brief: (§1)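 Purified KPC-2 variant enzymes (periplasmic lysate from E. coli, preparative isoelectric focusing). Hydrolysis followed by diode-array spectrophotometry in 10 mM PBS, pH 7.4, room temperature. Enzyme at 10 nM with substrate in molar excess for pseudo-first-order conditions. Vmax and Km came from a nonlinear least-squares Michaelis-Menten fit.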

[2] = system: Klebsiella pneumoniae; assay: Ratio of Kcat/Km for Klebsiella pneumoniae 1534 beta-lactamase KPC-2 T237E mutant by spectrophotometric analysis; method in brief: as §1
[3] = system: Klebsiella pneumoniae; assay: Activity of Klebsiella pneumoniae 1534 beta-lactamase KPC-2 T237E mutant by spectrophotometric analysis; method in brief: as §1
[4] = system: Klebsiella pneumoniae; assay: Activity of Klebsiella pneumoniae 1534 beta-lactamase KPC-2 T237A mutant by spectrophotometric analysis; method in brief: as §1
[5] = system: Klebsiella pneumoniae; assay: Activity of Klebsiella pneumoniae 1534 beta-lactamase KPC-2 T237S mutant by spectrophotometric analysis; method in brief: as §1
[6] = system: Klebsiella pneumoniae; assay: Selectivity index, Ratio of Kcat/Km for Klebsiella pneumoniae 1534 beta-lactamase KPC-2 T237S mutant to ratio of Kcat/Km for Klebsiella pneumoniae 1534 beta-lactamase KPC-2 by spectrophotometric analysis
Method in brief: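 Kinetics used purified enzymes in 10 mM PBS, pH 7.4, room temperature, with 10 nM enzyme and substrate in excess. Km and Vmax came from a Michaelis-Menten fit. kcat/Km of the variant was compared with wild type as ΔΔG = −RT ln of the kcat/Km ratio.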

[7] = system: Klebsiella pneumoniae; assay: Ratio of Kcat/Km for Klebsiella pneumoniae 1534 beta-lactamase KPC-2 T237S mutant by spectrophotometric analysis; method in brief: as §1

Molecule `O=C(Cc1cccs1)N[C@@H]1C(=O)N2C(C(=O)O)=C(/C=C/c3ccc([N+](=O)[O-])cc3[N+](=O)[O-])CS[C@H]12` has a kcat/Km [1] of 1.3e+07 M⁻¹ s⁻¹, a kcat/Km [2] of 600000 M⁻¹ s⁻¹ and a Km [3] of 167 µM. For the same molecule, the kcat [3] was 92 s⁻¹, the Km [4] was 15 µM and the kcat [4] was 191 s⁻¹. For the same molecule, the Km [5] was 5 µM, the kcat [5] was 50 s⁻¹ and the fold change (FC) [6] was 2.7. For the same molecule, the kcat/Km [7] was 1e+07 M⁻¹ s⁻¹.
